Measured values reported in ChEMBL document CHEMBL1142626, “Insecticidal and mutagenic evaluation of two annonaceous acetogenins” (J Nat Prod, 2000).

Tests used:
Myzus persicae [1] = assay: Antifeedant effect against Myzus persicae assessed as inhibition index at 100 ug/cm2 relative to control; assay type: functional; parameters: scale not given: the % may be the effect or the level left
Procedure, shortened: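 Choice settling test on apterous adult M. persicae: 20 boxes of 10 aphids per treatment. Settling inhibition %SI = [1 − (%aphids on treated/%aphids on control surface)] × 100.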

[2] = tested on: Leptinotarsa decemlineata; assay: Antifeedant effect against Leptinotarsa decemlineata assessed as feeding reduction at 10 ug/cm2; assay type: functional, organism-based
Procedure, shortened: (§1)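 Choice test on leaf disks using adult L. decemlineata or newly emerged fifth-instar S. littoralis larvae. Five to 10 plates per treatment, three insects each. Uneaten leaf-disk area was measured by scanner. %FR = [1 − (treatment/control consumption)] × 100 per arena. Where FR exceeded 50%, EC50 was taken from linear regression of %FR on log dose.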

Spodoptera littoralis [3] = assay: Antifeedant effect against Spodoptera littoralis L6 larvae assessed as relative consumption rate at 10 ug, po after 72 hrs; assay type: functional
Procedure, shortened: (§2)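 Preweighed, newly emerged S. littoralis L6 larvae (20 per experiment) were orally cannulated with 10 µg in 2 µL DMSO; controls got solvent alone. Relative consumption and growth rates were calculated at 72 h on a dry-weight basis. Log-transformed weights were analysed by ANOVA with LSD tests.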

Spodoptera littoralis [4] = assay: Antifeedant effect against Spodoptera littoralis L6 larvae assessed as relative growth rate at 10 ug, po after 72 hrs; assay type: functional; procedure, shortened: as §2
[5] = tested on: Leptinotarsa decemlineata; assay: Insecticidal activity against Leptinotarsa decemlineata assessed as mortality at 5 ug by hemolymph injection after 72 hrs; assay type: functional
Procedure, shortened: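 Adult L. decemlineata (20 beetles) were injected with 5 µg in DMSO through the metepimeron suture of the thorax. Beetles were kept on potato leaves. Symptoms and mortality were recorded up to 3 days, analysed by contingency tables and Abbott-corrected.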

Myzus persicae [6] = assay: Insecticidal activity against Myzus persicae assessed as increase in mortality at 100 ug/cm2 observed daily for 4 days; assay type: functional, organism-based
Procedure, shortened: (§3)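 No-choice test: 20 boxes, each with five same-age apterous adult M. persicae (100 insects). Nymphs produced in the first 48 h were separated from adults and kept in similarly treated boxes. Both were observed daily for 4 days for mortality. Analysed by contingency tables and LSD test.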

Myzus persicae [7] = assay: Insecticidal activity against Myzus persicae assessed as offspring production at 100 ug/cm2 observed daily for 4 days; assay type: functional, organism-based; procedure, shortened: as §3
Myzus persicae [8] = assay: Insecticidal activity against Myzus persicae assessed as offspring production at 50 ug/cm2 observed daily for 4 days; assay type: functional, organism-based; procedure, shortened: as §3
Spodoptera littoralis [9] = assay: Antifeedant effect against Spodoptera littoralis assessed as feeding reduction at 100 ug/cm2 relative to control; assay type: functional; parameters: scale not given: the % may be the effect or the level left; procedure, shortened: as §1

For C=C(C)[C@H]1Cc2c(ccc3c2O[C@@H]2COc4cc(OC)c(OC)cc4[C@@H]2C3=O)O1 [ROTENONE], the Activity (Myzus persicae [1]) was <40%, the Activity [2] was “Toxic” and the Activity (Spodoptera littoralis [3]) was 20.88 mg. The Activity (Spodoptera littoralis [4]) was 3.47 mg, the Activity [5] was 100% and the Activity (Myzus persicae [6]) was “Non-toxic”. For the same compound, the Activity (Myzus persicae [7]) was “Toxic”, the Activity (Myzus persicae [8]) was “Toxic” and the Activity (Spodoptera littoralis [9]) was >40%.
